# According to BindingDB's records for doi:10.1021/np500803e (Chungbuk National University, 2015):
# Biological target: Signal transducer and activator of transcription 3 (Homo sapiens, UniProt P40763)
# Assay: Inhibition of IL6-induced STAT3 activation in human Hep3B cells after 12 hrs by luciferase assay
# Summary of the method: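 Hep3B cells stably carrying a pSTAT3-luciferase reporter, 2 × 10^4 cells/well, grown 24 h, then switched to serum-free medium. Stimulated with IL-6 (10 ng/mL) with or without sample for 12 h. Luciferase activity then read. IC50 taken as the mean of triplicate experiments. Stattic and genistein used as positive controls.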
# Chain of Signal transducer and activator of transcription 3 (P40763 whole entry): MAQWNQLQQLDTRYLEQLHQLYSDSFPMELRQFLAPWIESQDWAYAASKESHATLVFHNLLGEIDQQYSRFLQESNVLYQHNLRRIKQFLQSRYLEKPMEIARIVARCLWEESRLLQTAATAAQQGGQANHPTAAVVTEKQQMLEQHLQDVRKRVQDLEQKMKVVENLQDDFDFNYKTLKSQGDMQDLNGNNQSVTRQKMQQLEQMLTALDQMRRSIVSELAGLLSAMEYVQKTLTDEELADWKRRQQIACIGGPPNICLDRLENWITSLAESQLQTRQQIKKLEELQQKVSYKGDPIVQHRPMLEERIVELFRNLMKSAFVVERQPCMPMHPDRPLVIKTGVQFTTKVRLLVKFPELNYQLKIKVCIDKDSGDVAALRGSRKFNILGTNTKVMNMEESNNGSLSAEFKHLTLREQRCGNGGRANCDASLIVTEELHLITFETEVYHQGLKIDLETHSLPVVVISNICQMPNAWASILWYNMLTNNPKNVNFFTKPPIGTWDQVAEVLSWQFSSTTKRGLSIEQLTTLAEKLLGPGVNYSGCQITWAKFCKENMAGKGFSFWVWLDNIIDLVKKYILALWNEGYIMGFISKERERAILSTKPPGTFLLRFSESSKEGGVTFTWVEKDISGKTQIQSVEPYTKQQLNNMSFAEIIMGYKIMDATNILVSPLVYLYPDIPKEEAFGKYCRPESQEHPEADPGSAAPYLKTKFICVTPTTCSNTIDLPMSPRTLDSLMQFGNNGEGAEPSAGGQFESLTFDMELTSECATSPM
row,Compound,IC50 [µM]
1,C=C(C)C(=O)CC[C@](C)(O[C@@H]1O[C@H](CO[C@@H]2O[C@H](CO)[C@@H](O)[C@H](O)[C@H]2O)[C@@H](O)[C@H](O)[C@H]1O)[C@H]1CC[C@]2(C)[C@@H]1[C@H](O)C[C@@H]1[C@@]3(C)C[C@@H](O)[C@H](O)C(C)(C)[C@@H]3CC[C@]12C,0.27
2,C=C(C)C(=O)CC[C@](C)(O[C@@H]1O[C@H](CO[C@@H]2O[C@@H](C)[C@H](O)[C@@H](O)[C@H]2O)[C@@H](O)[C@H](O)[C@H]1O)[C@H]1CC[C@]2(C)[C@@H]1[C@H](O)C[C@@H]1[C@@]3(C)C[C@@H](O)[C@H](O[C@@H]4O[C@H](CO)[C@@H](O)[C@H](O)[C@H]4O[C@@H]4O[C@H](CO)[C@@H](O)[C@H](O)[C@H]4O)C(C)(C)[C@@H]3CC[C@]12C,19.2
3,CC(C)(/C=C/C[C@](C)(O[C@@H]1O[C@H](CO[C@@H]2O[C@H](CO)[C@@H](O)[C@H](O)[C@H]2O)[C@@H](O)[C@H](O)[C@H]1O)[C@H]1CC[C@]2(C)[C@@H]1[C@H](O)C[C@@H]1[C@@]3(C)C[C@@H](O)[C@H](O)C(C)(C)[C@@H]3CC[C@]12C)OO,> 30
4,C[C@@H]1O[C@@H](OC[C@H]2O[C@@H](O[C@@](C)(C/C=C/C(C)(C)OO)[C@H]3CC[C@]4(C)[C@@H]3[C@H](O)C[C@@H]3[C@@]5(C)C[C@@H](O)[C@H](O[C@@H]6O[C@H](CO)[C@@H](O)[C@H](O)[C@H]6O[C@@H]6O[C@H](CO)[C@@H](O)[C@H](O)[C@H]6O)C(C)(C)[C@@H]5CC[C@]34C)[C@H](O)[C@@H](O)[C@@H]2O)[C@H](O)[C@H](O)[C@H]1O,> 30
5,CC(C)(/C=C/C[C@](C)(O[C@@H]1O[C@H](CO)[C@@H](O)[C@H](O)[C@H]1O)[C@H]1CC[C@]2(C)[C@@H]1[C@H](O)C[C@@H]1[C@@]3(C)C[C@@H](O)[C@H](O[C@@H]4O[C@H](CO)[C@@H](O)[C@H](O)[C@H]4O[C@@H]4O[C@H](CO)[C@@H](O)[C@H](O)[C@H]4O)C(C)(C)[C@@H]3CC[C@]12C)OO,> 30
6,CC(C)/C=C/C[C@](C)(O[C@@H]1O[C@H](CO[C@@H]2O[C@@H](C)[C@H](O)[C@@H](O)[C@H]2O)[C@@H](O)[C@H](O)[C@H]1O)[C@H]1CC[C@]2(C)[C@@H]1[C@H](O)C[C@@H]1[C@@]3(C)C[C@@H](O)[C@H](O[C@@H]4O[C@H](CO)[C@@H](O)[C@H](O)[C@H]4O[C@@H]4O[C@H](CO)[C@@H](O)[C@H](O)[C@H]4O)C(C)(C)[C@@H]3CC[C@]12C,> 30
7,C[C@@H]1O[C@@H](OC[C@H]2O[C@@H](O[C@@](C)(C/C=C/C(C)(C)O)[C@H]3CC[C@]4(C)[C@@H]3[C@H](O)C[C@@H]3[C@@]5(C)C[C@@H](O)[C@H](O[C@@H]6O[C@H](CO)[C@@H](O)[C@H](O)[C@H]6O)C(C)(C)[C@@H]5CC[C@]34C)[C@H](O)[C@@H](O)[C@@H]2O)[C@H](O)[C@H](O)[C@H]1O,17.1
8,CC(C)/C=C/C[C@](C)(O[C@@H]1O[C@H](CO[C@@H]2O[C@@H](C)[C@H](O)[C@@H](O)[C@H]2O)[C@@H](O)[C@H](O)[C@H]1O)[C@H]1CC[C@]2(C)[C@@H]1[C@H](O)C[C@@H]1[C@@]3(C)C[C@@H](O)[C@H](O[C@@H]4O[C@H](CO)[C@@H](O)[C@H](O)[C@H]4O)C(C)(C)[C@@H]3CC[C@]12C,17.6
9,C=C(C)C(=O)CC[C@](C)(O[C@@H]1O[C@H](CO[C@@H]2O[C@@H](C)[C@H](O)[C@@H](O)[C@H]2O)[C@@H](O)[C@H](O)[C@H]1O)[C@H]1CC[C@]2(C)[C@@H]1[C@H](O)C[C@@H]1[C@@]3(C)C[C@@H](O)[C@H](O)C(C)(C)[C@@H]3CC[C@]12C,0.59
10,CC(C)/C=C/C[C@](C)(O[C@@H]1O[C@H](CO[C@@H]2O[C@@H](C)[C@H](O)[C@@H](O)[C@H]2O)[C@@H](O)[C@H](O)[C@H]1O)[C@H]1CC[C@]2(C)[C@@H]1[C@H](O)C[C@@H]1[C@@]3(C)CC[C@H](O[C@@H]4O[C@H](CO)[C@@H](O)[C@H](O)[C@H]4O[C@@H]4O[C@H](CO)[C@@H](O)[C@H](O)[C@H]4O)C(C)(C)[C@@H]3CC[C@]12C,4
11,CC(C)/C=C/C[C@](C)(O[C@@H]1O[C@H](CO[C@@H]2O[C@@H](C)[C@H](O)[C@@H](O)[C@H]2O)[C@@H](O)[C@H](O)[C@H]1O)[C@H]1CC[C@]2(C)[C@@H]1[C@H](O)C[C@@H]1[C@@]3(C)C[C@@H](O)[C@H](O)C(C)(C)[C@@H]3CC[C@]12C,0.5
